Screening results deposited in PubChem by several laboratories.
Most compounds without a hit are left out; they make up all but 11% or so of the library.
mHtt clearance: mutant huntingtin protein clearance; inhibition, % at 1.5 µM; HeLa Exon1htt(103Q)mCFP, aggregate imaging; zero = plate's median compound well; hit rate 0.42% among 47,000;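 active = inhibition of aggregate fluorescence above about 70%, also judged a hit by eye on the cell image, limit read from the data, passing the limit was not always enough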;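 also: cells exposed to compound for three days before fixation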
SF-1 act: activates the human nuclear receptor SF-1. Q13285. activation, % at 10 µM. AID 522. CHO-K1 Gal4-SF-1 LBD luciferase reporter; % increase over DMSO SF-1-specific signal. hit rate 1.9% among 65,000;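 active = activation above the mean activation of all tested compounds plus 3 SD, cut at about 50% in these data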
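Material: CHO-K1 cells with Gal4–hSF-1 LBD chimera plus Gal4-driven luciferase / Input: 4,000 CHO-K1 cells per well / Incubation: compound exposure 20 h at 37 °C / Signal: luminescence read 15 min after SteadyLite luciferase reagent, after room-temperature equilibration / Read-out: percent activation versus DMSO / Benchmarks: DMSO negative control and −SF1 background wells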
M1 ag: M1 muscarinic receptor agonism; CHO-M1 cells, Fluo-4 calcium fluorescence, agonist mode; active compounds read high; B-score at 10 µM; hit rate 3% among 64,000; AID 626;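 active = fluorescence rise, raw or as B-score row- and column-corrected plate score, outside the 99.7% band of its plate's samples, either direction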
M1 antag: blocks the rat M1 muscarinic receptor response to acetylcholine. P08482. B-score at 10 µM. hit rate 3.4% among 64,000. CHO-M1 cells, Fluo-4 calcium, ACh EC80 antagonist mode; active compounds read low;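 active = calcium fluorescence response, raw or row-and-column corrected B-score, differing from the plate sample mean either way at a set confidence level, mostly lower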
Target sequence (P08482 whole entry, looked up): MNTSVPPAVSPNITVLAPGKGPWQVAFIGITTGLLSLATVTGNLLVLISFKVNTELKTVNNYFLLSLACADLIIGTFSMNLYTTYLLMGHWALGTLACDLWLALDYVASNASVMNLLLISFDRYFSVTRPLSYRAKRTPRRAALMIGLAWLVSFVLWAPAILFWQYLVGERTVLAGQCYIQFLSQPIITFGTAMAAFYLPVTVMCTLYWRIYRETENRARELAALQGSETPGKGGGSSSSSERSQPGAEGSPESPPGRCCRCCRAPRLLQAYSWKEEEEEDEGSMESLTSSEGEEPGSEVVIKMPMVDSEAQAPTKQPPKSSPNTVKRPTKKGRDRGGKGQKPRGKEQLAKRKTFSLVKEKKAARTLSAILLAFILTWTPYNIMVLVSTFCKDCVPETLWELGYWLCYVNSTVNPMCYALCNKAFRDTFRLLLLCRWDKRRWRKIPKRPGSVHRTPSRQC
D1 mod: allosteric modulators of human D1 dopamine receptor; AID 641; B-score at 10 µM; hit rate 5.9% among 58,000; HEK293 D1, CRE-luciferase, dopamine EC30 potentiation; actives deviate in either direction;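 active = luminescence count or its row- and column-corrected plate score outside the 99.7% band of the plate's sample wells, on either side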
RORa activator: RORA (human) activation | CHO-K1 Gal4-RORA LBD luciferase reporter, luminescence; percent increase over mock-subtracted basal signal | AID 560 | P35398 | activation, % at 10 µM | hit rate 1.5% among 65,000;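 active = activation above the mean of all tested compounds plus 3 SD, cut at about 49% in these data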;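 also: 0% = DMSO-treated RORA cells and 100% = added signal equal to DMSO minus mock-transfected cells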
M1 antag conf: M1 muscarinic receptor (rat) antagonism, confirmed; calcium response (max-min fluorescence) at 10 µM; shares compounds with M1 antag; hit rate 43% among 1,700; CHO-M1 cells, Fluo-4 calcium, ACh EC80 antagonism; active compounds read low;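 active = calcium response below the same-plate mean of wells given acetylcholine alone at its 80%-effect dose, minus 3 SD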;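 also: raw fluorescence intensity difference in arbitrary instrument units and not normalized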
mGluR4 antag: mGluR4 (human) activity, M1 antagonist secondary assay. AID 678. fluorescence response (max-min) at 10 µM. CHO-mGluR4 calcium flux, Fluo-4 fluorescence, glutamate EC80; active compounds read low. shares compounds with M1 antag. hit rate 0.9% among 1,700;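 active = fluorescence response below the plate's average for near-maximal glutamate wells, less 3 SD of those wells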;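 also: raw unnormalized fluorescence span taken in the window right after glutamate addition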
Active calls of the source: *; . = no result given.

SMILES | mHtt clearance | SF-1 act | M1 ag | M1 antag | D1 mod | RORa activator | M1 antag conf | mGluR4 antag
CCOC(=O)c1c(CN(CC)CC)oc2cc(Br)c(O)cc12 | . | -7 | -0.43 | -2* | 2.5 | -9 | 679 | 217
CN(C(=O)CSc1nc(-c2ccc(F)cc2)cs1)C1CCS(=O)(=O)C1 (stereo unspecified) | . | -10 | -0.17 | -3.1* | 1.2 | -18 | 407 | 210
Cc1c(N(C(=O)Nc2ccccc2)C2=NCC(C)S2)c(=O)n(-c2ccccc2)n1C (stereo unspecified) | . | 4 | 0.66 | -4.4* | 0.022 | 3 | 604 | 242
CN1CCCN(C(c2ccccc2)c2ccc(Cl)cc2)CC1 (stereo unspecified) | . | -2 | 0.81 | -16* | -3.3 | 3 | 14* | 214
COc1ccccc1NC(=O)N(Cc1ccccc1)C1=NCC(C)S1 (stereo unspecified) | . | -2 | -2.1 | 0.86 | -0.77 | 14 | . | .
O=C(CSc1cccc(C(F)(F)F)c1)Nc1ccc(Cl)cc1Cl | 3 | . | . | . | . | . | . | .
CC(=O)C(=[N+]=[N-])C(=O)NCc1ccccc1 | 46 | -13 | -0.62 | -0.026 | -0.2 | -15 | . | .
O=C(Nc1ccc2c(c1)OCO2)C(c1ccccc1)N1CCCCC1 (stereo unspecified) | . | -19 | -0.63 | -3.4* | -0.74 | -22 | 501* | 205
O=C(CCNS(=O)(=O)c1cccc2nonc12)N1CCN(c2cccc(Cl)c2)CC1 | . | -14 | 0.19 | -3.1* | . | 0 | 253* | 251
Cc1ccccc1OCC(=O)OC(C)CN1CCN(C)CC1 (stereo unspecified) | . | 6 | 0.32 | -5.5* | -0.035 | 11 | 641 | 246
Cc1ccc(NC(=O)C2CCCN2C(=O)Oc2ccccc2)cc1 (stereo unspecified) | -31 | 2 | 0.22 | -0.22 | 0.44 | -12 | . | .
Cc1cccc(NC(=O)c2cnc3sccn3c2=O)c1 | . | -2 | 0.072 | -0.64 | -2.1 | 24 | . | .
Cc1nc(SCC(O)CCl)c([N+](=O)[O-])[nH]1 (stereo unspecified) | 26 | . | . | . | . | . | . | .
CC(C)=CCCC(C)CN(C)CCc1ccccn1 (stereo unspecified) | . | -4 | 0.72 | -3.1* | -0.29 | -1 | 569* | 198
C#CCn1c(=NC(=O)CSCC(=O)N2CCOCC2)sc2ccccc21 | . | 0 | -0.22 | -0.16 | . | -20 | . | .
CCN(CC)c1ccc(C2CC(=O)NC3=C2C(=O)CC(C)(C)C3)cc1 (stereo unspecified) | . | 28 | 0.23 | -3.2* | 0.61 | -14 | 381* | 252
O=[N+]([O-])c1ccc(N2CCN(c3ccc(Cl)nn3)CC2)cc1NC1CC1 | -85 | . | . | . | . | . | . | .
CCN(CC)CCCN1C(=O)c2oc3ccccc3c(=O)c2C1c1cc(OC)ccc1OC (stereo unspecified) | -51 | 16 | -0.92 | -1.9* | -0.67 | -10 | 644 | 270
CCOC(=O)C[n+]1c(C)ccc2c1CCC2 | -7 | . | . | . | . | . | . | .
Nc1nnc(SCc2ccc(F)cc2)n1-c1ccccc1 | 12 | . | . | . | . | . | . | .
CCOC(=O)CC1C(=O)NCCN1C(=O)Nc1ccccc1 (stereo unspecified) | 27 | -7 | 0 | -2.2* | 0.41 | -25 | 640 | 261
CCOCCCNC(=O)c1c(C)c(C(=O)OCC)n(C)c1C | . | -3 | 0.48 | 0.63 | 0.3 | 4 | . | .
CCOc1ccc(S(=O)(=O)n2c(C)nc3ccccc32)cc1 | . | 8 | -0.073 | -2.6* | -1.6 | 16 | 202* | 243
COc1cccc(CN2CCCN(S(=O)(=O)c3ccc(Br)cc3)CC2)c1 | . | 0 | 1.6 | -10* | 0.55 | -5 | 301* | 260
Cc1cccc(OCc2nnc(SCc3cc(=O)n4cc(Br)ccc4n3)o2)c1 | . | -6 | 2 | -3* | 0.014 | 4 | 564 | 233
SMILES | mHtt clearance | SF-1 act | M1 ag | M1 antag | D1 mod | RORa activator | M1 antag conf | mGluR4 antag
COc1c(C)cc(Br)cc1C(=O)O | 21 | 5 | 0.48 | -13* | -0.28 | -17 | 710 | 203
CC(=O)NC(CCS(C)(=O)=O)C(=O)Nc1ccc(Oc2ccccc2)cc1 (stereo unspecified) | . | -8 | -0.96 | -0.52 | -0.057 | -6 | . | .
Cc1ccc(Nc2nc(CSc3nnnn3C)cs2)cc1 | 21 | 45 | -0.32 | -4.8* | -1.1 | 27 | 464 | 229
N#Cc1cn(Cc2ccccc2)c2ccccc12 | . | -1 | -0.64 | -1.9* | 0.053 | 11 | 582 | 239
CCOCCCn1c(=N)c(C(=O)NCc2ccc3c(c2)OCO3)cc2c(=O)n3ccccc3nc21 | 15 | -1 | -0.15 | -2.7* | -0.26 | -4 | 438 | 226
COC(=O)C(C)N(C(=O)c1ccc(C(=O)c2ccccc2)cc1)c1c(C)cccc1C (stereo unspecified) | -5 | . | . | . | . | . | . | .
CCc1c(C(=O)Nc2ccc(S(=O)(=O)N3CCOCC3)cc2)csc1C | 22 | -2 | 1.4 | -0.51 | -0.074 | 2 | . | .
O=C(O)c1[nH]c2ccc(Cl)cc2c1CC(=O)N1CCN(C(=O)c2ccco2)CC1 | . | -16 | -0.6 | -1.2 | -0.028 | -17 | . | .
O=C(NC1CCCC1)c1sc(=S)n2c1[nH]c(=O)c1ccccc12 | -6 | 4 | 0.56 | -1.4 | -2.1 | -22 | . | .
O=C(CN1CCC(O)CC1)N1c2ccccc2C=Cc2ccccc21 | . | -3 | -0.47 | -5.6* | 0.34 | 4 | 243* | 223
CCC(C)N(CCNC(=O)CC1Oc2ccccc2NC1=O)C1CCCCC1 (stereo unspecified) | 54 | -5 | -0.093 | -11* | -1.7 | 6 | 61* | 229
Cc1c(C(=O)OCC2CCCO2)[nH]c2c1C(=O)CC(c1ccc(N(C)C)cc1)C2 (stereo unspecified) | . | 5 | 0.012 | -0.36 | -2.2 | -6 | . | .
c1ccc2c(c1)[nH]c1c(N3CCSCC3)ncnc12 | 10 | -27 | 3.9 | -2.9* | . | -42 | 678 | 241
CCOc1ccc(Cn2nnc(C(=O)NCc3ccc(OC)cc3)c2N)cc1 | 1 | -9 | 0.35 | -1.6* | 0.27 | 1 | 620 | 228
COc1ccc(CCNC(=O)c2nnc(Cc3ccc(Cl)cc3)o2)cc1OC | -18 | . | . | . | . | . | . | .
O=C(Nc1ccc(Cl)c(C(F)(F)F)c1)NC1CC2CCCC(C1)N2C1CC1 (stereo unspecified) | -82 | . | . | . | . | . | . | .
Cc1onc(-c2c(Cl)cccc2Cl)c1C(=O)Nc1ccc2c(c1)OCCO2 | -12 | -19 | -0.63 | -3.1* | 0.52 | 19 | 424* | 235
Cc1cc(C)nc(NC(=O)CN2C(=O)c3ccccc3C2=O)n1 | 8 | -7 | -0.13 | -0.0034 | 0.23 | -1 | . | .
CC(=O)c1ccc(NC(=O)Nc2ccc3c(c2)N(C)C(=O)CS3)cc1 | -28 | . | . | . | . | . | . | .
NC(=O)C1(N2CCCCC2)CCN(C(=O)NC2CCCCC2)CC1 | . | -13 | 0.55 | 0.011 | -0.33 | 1 | . | .
